According to ChEMBL document CHEMBL3352181, “Novel phenyl and pyridyl substituted derivatives of isoindolines: Synthesis, antitumor activity and DNA binding features” (Eur J Med Chem, 2014):
pIC50: −log10 of the molar value. Activity calls are given as the source filed them. The rule behind the calls is not given here.

Legend:
HepG2 [1] = test: Induction of cell cycle arrest on human HepG2 cells assessed as accumulation at subG1 phase at 20 uM after 24 hrs by propidium iodide staining based flow cytometry (reference value: 3.1 +/- 0.9%); type: functional
Summary of the method: (§1)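 HepG2 or SW620 cells were seeded at 25000 per well. After 24 h they were treated, then harvested 24 or 48 h later. Attached cells were trypsinized, pooled with floating cells, PBS-washed and fixed in 70% ethanol. Cells were stained with PI 1 µg/mL plus RNase A 0.2 µg/mL, and 10 000 events were acquired by flow cytometry. Phase percentages come from DNA histograms, in duplicate, with ANOVA at p < 0.05.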

HepG2 [2] = test: Induction of cell cycle arrest on human HepG2 cells assessed as accumulation at subG1 phase at 50 uM after 24 hrs by propidium iodide staining based flow cytometry (reference value: 3.1 +/- 0.9%); type: functional; summary of the method: as §1
HepG2 [3] = test: Induction of cell cycle arrest on human HepG2 cells assessed as accumulation at G1 phase at 20 uM after 24 hrs by propidium iodide staining based flow cytometry (reference value: 59.7 +/- 0.9%); type: functional
HepG2 [4] = test: Induction of cell cycle arrest on human HepG2 cells assessed as accumulation at G1 phase at 50 uM after 24 hrs by propidium iodide staining based flow cytometry (reference value: 59.7 +/- 0.9%); type: functional
HepG2 [5] = test: Induction of cell cycle arrest on human HepG2 cells assessed as accumulation at S phase at 20 uM after 24 hrs by propidium iodide staining based flow cytometry (reference value: 8.6 +/- 2.8%); type: functional
HepG2 [6] = test: Induction of cell cycle arrest on human HepG2 cells assessed as accumulation at S phase at 50 uM after 24 hrs by propidium iodide staining based flow cytometry (reference value: 8.6 +/- 2.8%); type: functional; summary of the method: as §1
HepG2 [7] = test: Induction of cell cycle arrest on human HepG2 cells assessed as accumulation at G2/M phase at 20 uM after 24 hrs by propidium iodide staining based flow cytometry (reference value: 31.7 +/- 1.9%); type: functional
HepG2 [8] = test: Induction of cell cycle arrest on human HepG2 cells assessed as accumulation at G2/M phase at 50 uM after 24 hrs by propidium iodide staining based flow cytometry (reference value: 31.7 +/- 1.9%); type: functional
HepG2 [9] = test: Induction of cell cycle arrest on human HepG2 cells assessed as accumulation at subG1 phase at 20 uM after 48 hrs by propidium iodide staining based flow cytometry (reference value: 2.8 +/- 0.3%); type: functional; summary of the method: as §1
HepG2 [10] = test: Induction of cell cycle arrest on human HepG2 cells assessed as accumulation at subG1 phase at 50 uM after 48 hrs by propidium iodide staining based flow cytometry (reference value: 2.8 +/- 0.3%); type: functional; summary of the method: as §1
HepG2 [11] = test: Induction of cell cycle arrest on human HepG2 cells assessed as accumulation at G1 phase at 20 uM after 48 hrs by propidium iodide staining based flow cytometry (reference value: 55.0 +/- 4.8%); type: functional
HepG2 [12] = test: Induction of cell cycle arrest on human HepG2 cells assessed as accumulation at G1 phase at 50 uM after 48 hrs by propidium iodide staining based flow cytometry (reference value: 55.0 +/- 4.8%); type: functional
HepG2 [13] = test: Induction of cell cycle arrest on human HepG2 cells assessed as accumulation at S phase at 20 uM after 48 hrs by propidium iodide staining based flow cytometry (reference value: 0 +/- 0%); type: functional; summary of the method: as §1
HepG2 [14] = test: Induction of cell cycle arrest on human HepG2 cells assessed as accumulation at S phase at 50 uM after 48 hrs by propidium iodide staining based flow cytometry (reference value: 0 +/- 0%); type: functional; summary of the method: as §1
HepG2 [15] = test: Induction of cell cycle arrest on human HepG2 cells assessed as accumulation at G2/M phase at 20 uM after 48 hrs by propidium iodide staining based flow cytometry (reference value: 45.0 +/- 4.8%); type: functional
HepG2 [16] = test: Induction of cell cycle arrest on human HepG2 cells assessed as accumulation at G2/M phase at 50 uM after 48 hrs by propidium iodide staining based flow cytometry (reference value: 45.0 +/- 4.8%); type: functional
HepG2 [17] = test: Induction of apoptosis in human HepG2 cells assessed as induction of cytoplasmic shrinkage at 25 uM after 24 hrs by Annexin V-Fluos staining based fluorescent microscopy; type: functional, cell-based
Summary of the method: (§2)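 Cells seeded on chamber slides at 4000 per well and treated 24 h (HepG2 at 25 or 50 µM; SW620 at 50 µM). Incubated 15 min with Annexin V-Fluos reagent plus propidium iodide, washed in PBS, and examined by fluorescence microscopy for morphology and labelling.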

HepG2 [18] = test: Induction of apoptosis in human HepG2 cells assessed as apoptotic bodies at 25 uM after 24 hrs by Annexin V-Fluos staining based fluorescent microscopy; type: functional, cell-based; summary of the method: as §2
[19] = target: T1, DNA topoisomerase 1 (Homo sapiens) (UniProt P11387); test: Inhibition of human topoisomerase 1 assessed as topoisomerase poison activity by measuring generation of open circular DNA using supercoiled pUC19 DNA at 5 to 50 uM by agarose gel electrophoresis
T1 sequence (whole entry): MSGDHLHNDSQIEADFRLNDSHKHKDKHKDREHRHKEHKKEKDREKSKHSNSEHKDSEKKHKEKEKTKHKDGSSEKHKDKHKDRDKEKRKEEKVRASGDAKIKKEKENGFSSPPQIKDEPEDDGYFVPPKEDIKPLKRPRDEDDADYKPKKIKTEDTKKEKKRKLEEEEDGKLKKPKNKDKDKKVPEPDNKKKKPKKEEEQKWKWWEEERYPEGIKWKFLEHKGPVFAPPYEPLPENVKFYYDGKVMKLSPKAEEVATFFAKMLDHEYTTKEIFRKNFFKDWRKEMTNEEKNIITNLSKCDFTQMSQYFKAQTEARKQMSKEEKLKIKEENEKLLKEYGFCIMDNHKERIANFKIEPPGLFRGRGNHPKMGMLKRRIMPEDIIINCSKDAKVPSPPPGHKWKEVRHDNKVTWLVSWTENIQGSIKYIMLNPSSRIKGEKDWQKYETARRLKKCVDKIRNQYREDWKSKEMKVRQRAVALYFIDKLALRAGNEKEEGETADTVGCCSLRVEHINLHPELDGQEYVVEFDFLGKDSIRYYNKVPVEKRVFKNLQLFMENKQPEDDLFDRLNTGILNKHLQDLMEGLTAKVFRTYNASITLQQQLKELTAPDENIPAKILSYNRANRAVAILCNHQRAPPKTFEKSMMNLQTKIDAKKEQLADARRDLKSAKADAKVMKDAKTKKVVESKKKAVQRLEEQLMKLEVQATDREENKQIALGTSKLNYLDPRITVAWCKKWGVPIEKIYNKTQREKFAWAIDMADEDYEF
Summary of the method: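 Supercoiled pUC19 plasmid was incubated with human topoisomerase I and graded compound concentrations. Reactions were stopped with SDS and proteinase K. DNA forms were resolved on 1% agarose in TBE (2 h, 120 V), post-stained with ethidium bromide and photographed under UV. Poisoning was read as appearance of nicked DNA, with camptothecin as the positive control.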

Nucleic Acid = test: Induction of DNA intercalation in supercoiled pUC19 DNA in presence of human topoisomerase 1 assessed as effect on topoisomerase 1-mediated DNA relaxation at 5 to 50 uM by agarose gel electrophoresis; type: nucleic-acid assay; settings: Escherichia coli
Summary of the method: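 Supercoiled pUC19 incubated with human topoisomerase I and graded compound concentrations. Stopped with SDS/proteinase K. DNA forms resolved on 1% agarose in TBE, 2 h at 120 V, stained post-run with ethidium bromide and viewed under UV. Camptothecin was the topo I poison control.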

MCF7 = test: Antiproliferative activity against human MCF7 cells assessed as inhibition of cell proliferation after 72 hrs by MTT assay; type: functional, cell-based
Summary of the method: (§3)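 Cells grown as monolayers in DMEM with 10% FBS, 2 mM L-glutamine, penicillin/streptomycin, 37 °C, 5% CO2. Seeded at 5000/well on day 0. Compounds added after 24 h as five serial dilutions (0,01 to 100 µM), DMSO ≤0.1%, then 72 h. MTT read-out converted to percentage growth. IC50 by linear regression; quadruplicates in three experiments.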

[20] = (§4) Antiproliferative activity against human SW620 cells assessed as inhibition of cell proliferation after 72 hrs by MTT assay; type: functional, cell-based, SW-620; settings: Homo sapiens, SW-620, 72 h; summary of the method: as §3
SW-620 = test: as §4; type: functional, cell-based; summary of the method: as §3
HepG2 [21] = test: Antiproliferative activity against human HepG2 cells assessed as inhibition of cell proliferation after 72 hrs by MTT assay; type: functional, cell-based; summary of the method: as §3
BJ = test: Antiproliferative activity against human BJ cells assessed as inhibition of cell proliferation after 72 hrs by MTT assay; type: cell-based; settings: 72 h; summary of the method: as §3
HeLa = test: Antiproliferative activity against human HeLa cells assessed as inhibition of cell proliferation after 72 hrs by MTT assay; type: functional, cell-based; summary of the method: as §3

O=[N+]([O-])c1ccc(/N=C2\c3ccccc3CN2c2ccc([N+](=O)[O-])cc2)cc1
Activity (HepG2 [1]): 6.6% | Activity (HepG2 [2]): 8.3% | Activity (HepG2 [3]): 58.8% | Activity (HepG2 [4]): 55% | Activity (HepG2 [5]): 25.6% | Activity (HepG2 [6]): 27.6% | Activity (HepG2 [7]): 15.6% | Activity (HepG2 [8]): 17.4% | Activity (HepG2 [9]): 4.4% | Activity (HepG2 [10]): 4.3% | Activity (HepG2 [11]): 53.7% | Activity (HepG2 [12]): 59.7% | Activity (HepG2 [13]): 1.3% | Activity (HepG2 [14]): 0.8% | Activity (HepG2 [15]): 44.9% | Activity (HepG2 [16]): 39.4% | Activity (HepG2 [17]): Active | Activity (HepG2 [18]): Active | inhibition [19]: inactive | Activity (Nucleic Acid): inactive | inhibition (MCF7): Dose-dependent effect | pIC50 (MCF7; Homo sapiens, MCF7, 72 h): 5.09 | pIC50 [20]: 4.48 | inhibition (SW-620): Dose-dependent effect | inhibition (HepG2 [21]): Dose-dependent effect | pIC50 (HepG2 [21]; HepG2, 72 h): 5.02 | pIC50 (BJ; Homo sapiens, BJ): 4.12 | inhibition (INH) (BJ; human, bj): Dose-dependent effect | inhibition (HeLa): Dose-dependent effect | pIC50 (HeLa; Homo sapiens, HeLa, 72 h): 5.11
